Calls of active or inactive are those of the source.

Series [1] deals with Hepatitis delta virus. Nature of the series: Antiviral activity […] infected in C57B/L transgenic mouse harbouring human NTCP assessed as decrease in viral RNA levels in liver at 40 mg/kg, ip administered as single dose followed by HDV challenge at day 2 and measured at day 8 post infection by qPCR analysis. The class given is functional, organism-based. As to conditions: time 8.0 day. The essentials:
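Neonatal hNTCP-transgenic C57B/L mice received 40 mg/kg i.p. before HDV inoculation, either once or on two consecutive days (n = 4 per group; vehicle group n = 5). HDV was given at 5 × 10⁹ Geq i.p. on day 9 after birth, and mice were sacrificed on day 15. Liver RNA was assayed by RT-qPCR on cDNA from 20 ng RNA, with NTCP mRNA also measured. Group medians are shown.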
(Quantitative PCR measures a nucleic acid by following its amplification.)

Series [2] is described as follows: Bioavailability in C57BL/6 mouse at 10 mg/kg, ip. As to conditions: in vivo. It counts as ADME, organism-based. The method, boiled down: (§1)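 Male C57BL/6 mice (n = 3), single dose IV 5 mg/kg, IP 10 mg/kg or PO 10 mg/kg in DMSO:cremophor:0.9% NaCl 5:5:90; plasma parameters reported as means.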
Series [3] can be described thus: Intrinsic clearance in rat liver microsomes at 1 uM preincubated for 5 mins followed by NADPH addition and measured upto 60 mins by LC-MS analysis. It counts as ADME, Microsome. Conditions: time 65 min, read-out: CLH. Background: Liver microsomes are a subcellular fraction often used to study metabolism.
Series [4] is described as follows: Intrinsic clearance in mouse liver microsomes at 1 uM preincubated for 5 mins followed by NADPH addition and measured upto 60 mins by LC-MS analysis. The class given is ADME, Microsome. As to conditions: read-out: CLH. The method, boiled down: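 Human or mouse liver microsomes, final 1 mg/mL in 0.05 M phosphate buffer pH 7.4; compound final 1 μM, preincubated 37 °C 5 min, started with 1 mM NADPH; sampled at 0, 5, 15, 30, 60 min, methanol quench, −20 °C 1 h, centrifuged, supernatant by LC–MS.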

In series [5] the target is T1, Hepatic sodium/bile acid cotransporter (Mus musculus, UniProt O08705).
T1 sequence (O08705 whole entry): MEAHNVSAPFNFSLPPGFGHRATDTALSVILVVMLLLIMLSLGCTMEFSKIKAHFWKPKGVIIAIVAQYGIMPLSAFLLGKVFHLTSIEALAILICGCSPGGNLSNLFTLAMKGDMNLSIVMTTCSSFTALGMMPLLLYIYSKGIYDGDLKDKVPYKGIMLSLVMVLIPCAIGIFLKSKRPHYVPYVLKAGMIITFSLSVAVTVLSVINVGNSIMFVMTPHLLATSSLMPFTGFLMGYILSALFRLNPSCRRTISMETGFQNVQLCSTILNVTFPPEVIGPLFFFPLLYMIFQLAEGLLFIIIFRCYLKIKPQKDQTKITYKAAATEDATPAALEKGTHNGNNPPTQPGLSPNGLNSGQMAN
As to the kind of experiment: Inhibition of mouse NTCP-mediated [3H]-TCA uptake expressed in human HepG2 cells at 2 uM incubated for 2 hrs followed by substrate addition and measured for 10 mins by microbeta liquid scintillation counter analysis. It counts as cell-based. Conditions: hepg2, 2.167 h, time 130 min. The essentials: (§2)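 HepG2 cells expressing NTCP (human, mouse, monkey or tree shrew) seeded 4–6 h, PMM 20–24 h; compound 2 h, then Na+ Ringer's buffer with 2 μM 3H-TCA, 37 °C 10 min; PBS washes, lysis in 1% Triton X-100, scintillation counting. Single-concentration lines at 2 μM.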

Series [6] can be described thus: Immunosuppressive activity in C57B/L mouse spleen T cells assessed as inhibition of anti-CD3 induced T cell proliferation incubated for 48 hrs by CFSE staining based flow cytometric analysis. The class given is tissue-based. The essentials:
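Spleen T cells from adult C57B/L mouse, CFSE-labelled, cultured in RPMI-1640 on anti-CD3-coated wells with compound or DMSO; stained with PE-anti-CD4 before flow cytometric proliferation analysis. Legend gives 48 h stimulation, methods 72 h; 2 μM compounds.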
Background: Flow cytometry measures light scatter and fluorescence of single cells or particles in a stream.

Series [7] has as its system Hepatitis delta virus. As to the kind of experiment: Antiviral activity against HDV infected in human HepG2-NTCP cells assessed as reduction in HDV delta Ag measured 5 days post infection by DAPI staining based immunofluorescence assay relative to control. As to conditions: time 5.0 day. The class given is functional, cell-based. The essentials:
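HepG2-NTCP cells infected with HDV in presence of compound; delta antigen stained at dpi 5 with FITC-labelled anti-delta antibody, nuclei with DAPI; high-content imaging and image analysis give infection ratio relative to DMSO control.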

Series [8] deals with T2, Hepatic sodium/bile acid cotransporter (Homo sapiens, UniProt Q14973).
T2 sequence (Q14973 whole entry): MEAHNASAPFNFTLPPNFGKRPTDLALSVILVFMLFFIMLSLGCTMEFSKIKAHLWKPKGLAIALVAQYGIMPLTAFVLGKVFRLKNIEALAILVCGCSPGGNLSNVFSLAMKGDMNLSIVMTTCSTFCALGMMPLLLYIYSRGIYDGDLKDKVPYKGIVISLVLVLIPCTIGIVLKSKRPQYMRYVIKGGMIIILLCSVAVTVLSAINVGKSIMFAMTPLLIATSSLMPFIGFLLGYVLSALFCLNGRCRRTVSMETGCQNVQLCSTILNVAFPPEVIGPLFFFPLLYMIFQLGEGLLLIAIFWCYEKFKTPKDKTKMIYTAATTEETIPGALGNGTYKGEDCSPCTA
Nature of the series: Inhibition of human NTCP-mediated [3H]-TCA uptake expressed in human HepG2 cells at 2 uM incubated for 2 hrs followed by substrate addition and measured for 10 mins by microbeta liquid scintillation counter analysis. It counts as cell-based. As to conditions: hepg2, 2.167 h, time 130 min. The essentials: as §2

In series [9] the test system is Hepatitis B virus. Nature of the series: Antiviral activity against HBV infected in human HepG2-NTCP cells assessed as reduction in HBV viral transcription at 10 uM cells inoculated with virus for 4 hrs at room temperature and 37 degree C for 24 hrs followed inoculum changed with PMM medium for every 2 days until day 5 post infection by DIG-labelled GAPDH based northern blot analysis. As to conditions: time 28.0 hrs. It counts as functional, organism-based. The essentials: (§3)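 Infected HepG2-NTCP cells given compound either with the HBV inoculum or at dpi 3–5; RNA extracted with TRIzol, run on 1.0% agarose–formaldehyde/MOPS gel. Northern blot as for Southern, probed with DIG-labelled full-length HBV genome plus DIG-labelled GAPDH probe.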

For series [10], the system named is HepG2. Nature of the series: Inhibition of tree shrew NTCP-mediated [3H]-TCA uptake expressed in human HepG2 cells at 2 uM incubated for 2 hrs followed by substrate addition and measured for 10 mins by microbeta liquid scintillation counter analysis. It counts as cell-based. As to conditions: Scandentia. The method, boiled down: as §2
Series [11] can be described thus: Tmax in C57BL/6 mouse at 10 mg/kg, po. It counts as ADME, organism-based. Conditions: in vivo. The essentials: as §1
Series [12] has as its system Hepatitis B virus. Nature of the series: Antiviral activity against HBV infected in human HepG2-NTCP cells assessed as reduction in HBV viral transcription at 10 uM treated 3 days post infection by northern blot analysis. It counts as functional, organism-based. As to conditions: time 3.0 day. The method, boiled down: as §3
Series [13] can be described thus: Half life in C57BL/6 mouse plasma at 5 mg/kg, iv. The class given is ADME, organism-based. The method, boiled down:
as §1

For series [14], the system named is Hepatitis B virus. As to the kind of experiment: Antiviral activity against HBV infected in primary human hepatocytes. It counts as functional, organism-based. As to conditions: Hepatocyte.

`CC[C@@H]1NC(=O)[C@H]([C@@H]2O[C@@H](Sc3cccc(OCc4ccccc4)c3)C[C@H]2C)N(C)C(=O)[C@H](C(C)C)N(C)C(=O)[C@H](CC(C)C)N(C)C(=O)[C@H](CC(C)C)N(C)C(=O)[C@@H](C)NC(=O)[C@H](C)NC(=O)[C@H](CC(C)C)N(C)C(=O)[C@H](C(C)C)NC(=O)[C@H](CC(C)C)N(C)C(=O)CN(C)C1=O`: the outcome in series [1] and in series [9] was Active. The bioavailability in series [2] was determined as 110%. For the same compound, the results for the microsomal CLint at 1 µM in series [3] and in series [4] were 2.2 µL/min/mg and 4.1 µL/min/mg, respectively. Besides, the “inhibition (INH)” value in series [5] and in [8] was “Active” in each case. Further, the results for the Activity result in [6] and in series [7] were “Non-Toxic” and “Dose-dependent effect”, respectively. For the same compound, the inhibition entry in [10] was “Active”. Also, the Tmax – broadly, the time from dosing to the highest level – in series [11] came out at 1 h. Further, in [12], the result was inactive. In addition, the half-life (commonly the time needed for the level to fall by half in the phase considered) in series [13] is 6.03 h. Also, inhibition in series [14] was half-maximal at 59 nM (IC50).

For the origin of these results see ChEMBL document CHEMBL4706643 (J Med Chem, 2021).
